This note sets out measurements from ChEMBL document CHEMBL2040750, “Hybrids of ravuconazole: synthesis and biological evaluation” (2012).

Holding throughout (assay type): functional
Experiment [1] concerns Candida albicans. As to the kind of experiment: Antifungal activity Candida albicans NCIM 3471 after 24 to 72 hrs by NCCLS method. The procedure, abridged: (§1)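 Broth microdilution MIC per NCCLS. Compounds dissolved in DMSO, serially diluted in growth medium, incubated at 37 °C. Read at 24 h for bacteria and 24–72 h for fungi. MIC90 taken as the first well with about 90% growth reduction relative to the drug-free well.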

In experiment [2] the test system is Candida albicans. Description: Antifungal activity Candida albicans NCIM 3471 at 100 ug/disc by agar-well diffusion assay. Particulars: for zone of inhibition at 100 µg/disc: read-out: DIZ. The method in brief:
(§2)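 Agar-well diffusion screen against standard strains. Zone of inhibition is the read-out. Chloramphenicol, nystatin and ravuconazole were run as positive controls.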
For orientation: Agar diffusion results depend on both activity and mobility in agar.

Experiment [3] deals with Staphylococcus aureus. Description: Antibacterial activity Staphylococcus aureus NCIM 2079 at 100 ug/disc by agar-well diffusion assay. The method in brief: as §2
The test system of experiment [4] is Bacillus subtilis. Description: Antibacterial activity Bacillus subtilis NCIM 2250 at 100 ug/disc by agar-well diffusion assay. The procedure, abridged:
as §2

Experiment [5] has as its system Escherichia coli. Description: Antibacterial activity Escherichia coli NCIM 2109 at 100 ug/disc by agar-well diffusion assay. Particulars: for zone of inhibition at 100 µg/disc: read-out: DIZ. The procedure, abridged: as §2
Experiment [6] concerns Pseudomonas aeruginosa. As to the kind of experiment: Antibacterial activity Pseudomonas aeruginosa NCIM 2036 at 100 ug/disc by agar-well diffusion assay. Particulars: for zone of inhibition at 100 µg/disc: read-out: DIZ. The method in brief: as §2
In experiment [7] the test system is Bacillus subtilis. As to the kind of experiment: Antibacterial activity Bacillus subtilis NCIM 2250 after 24 hrs by NCCLS method. The method in brief: as §1
The test system of experiment [8] is Aspergillus niger. Description: Antifungal activity Aspergillus niger NCIM 545 at 100 ug/disc by agar-well diffusion assay. Particulars: for zone of inhibition at 100 µg/disc: read-out: DIZ. The procedure, abridged:
as §2

The subject of experiment [9] is Aspergillus niger. Description: Antifungal activity Aspergillus niger NCIM 545 after 24 to 72 hrs by NCCLS method. The method in brief:
as §1

Experiment [10] deals with Staphylococcus aureus. Description: Antibacterial activity Staphylococcus aureus NCIM 2079 after 24 hrs by NCCLS method. The procedure, abridged: as §1
Experiment [11] relates to Escherichia coli. As to the kind of experiment: Antibacterial activity Escherichia coli NCIM 2109 after 24 hrs by NCCLS method. The procedure, abridged:
as §1

For experiment [12], the system named is Pseudomonas aeruginosa. As to the kind of experiment: Antibacterial activity Pseudomonas aeruginosa NCIM 2036 after 24 hrs by NCCLS method. The procedure, abridged:
as §1

Values after ≈ are worked out from the molar mass of the structure shown. Active and inactive are the calls of the source. No cut-off for these calls is given here.

For orientation: MIC means the least concentration at which growth counts as inhibited.

On to `O=[N+]([O-])c1ccc(-c2csc(N/N=C(/Cn3cncn3)c3cc(C(F)(F)F)cc(C(F)(F)F)c3)n2)cc1`, for which the MIC entry in the experiment on Candida albicans [1], with Bacillus subtilis [7], in the experiment on Aspergillus niger [9], in the experiment with Staphylococcus aureus [10], in the experiment on Escherichia coli [11] and in the experiment on Pseudomonas aeruginosa [12] was “inactive” each time. The “diameter of the inhibition zone (DIZ)” value in the experiment on Candida albicans [2], with Staphylococcus aureus [3], in the experiment with Bacillus subtilis [4], in the experiment with Pseudomonas aeruginosa [6] and in the experiment on Aspergillus niger [8] was “inactive” throughout. The zone of inhibition at 100 µg/disc in the experiment with Escherichia coli [5] turned out to be 11.1 mm.
As for `FC(F)(F)c1cc(/C(Cn2cncn2)=N\Nc2nc(-c3cc(C(F)(F)F)cc(C(F)(F)F)c3)cs2)cc(C(F)(F)F)c1`, the minimum inhibitory concentration (MIC) in the experiment on Candida albicans [1] worked out at 64 µg/mL (≈ 101 µM); with Aspergillus niger [9], 32 µg/mL (≈ 50.6 µM). For the same compound, the zone of inhibition at 100 µg/disc with Candida albicans [2] turned out to be 11.7 mm; with Escherichia coli [5] it was 13.1 mm; in the experiment with Aspergillus niger [8] it was 15.2 mm. For the same compound, the “diameter of the inhibition zone (DIZ)” value with Staphylococcus aureus [3], in the experiment on Bacillus subtilis [4] and in the experiment with Pseudomonas aeruginosa [6] was “inactive” throughout. Also, the MIC result in the experiment on Bacillus subtilis [7], in the experiment on Staphylococcus aureus [10], with Escherichia coli [11] and in the experiment with Pseudomonas aeruginosa [12] was “inactive” each time.
As for `O=[N+]([O-])c1ccc(/C(Cn2cncn2)=N\Nc2nc(-c3ccc(Br)cc3)cs2)cc1`, the MIC entry with Candida albicans [1], with Bacillus subtilis [7], in the experiment with Aspergillus niger [9] and in the experiment with Staphylococcus aureus [10] was “inactive” in each case. For the same compound, the “diameter of the inhibition zone (DIZ)” value in the experiment with Candida albicans [2], with Staphylococcus aureus [3], in the experiment with Bacillus subtilis [4] and in the experiment on Aspergillus niger [8] was “inactive” throughout. For the same compound, the zone of inhibition at 100 µg/disc in the experiment on Escherichia coli [5] is 11 mm; with Pseudomonas aeruginosa [6] it was 19.8 mm. Moreover, the MIC was greater than 64 µg/mL against Escherichia coli [11] (NCIM 2109, 24 h) and 64 µg/mL (≈ 132 µM) against Pseudomonas aeruginosa [12] (NCIM 2036, 24 h).
As for `FC(F)(F)c1cc(-c2csc(N/N=C(/Cn3cncn3)c3ccc(Br)cc3)n2)cc(C(F)(F)F)c1`, the minimum inhibitory concentration (MIC) with Candida albicans [1] is greater than 64 µg/mL; against Aspergillus niger [9] it was greater than 64 µg/mL; against Escherichia coli [11] (NCIM 2109, 24 h), greater than 64 µg/mL. For the same compound, the zone of inhibition at 100 µg/disc in the experiment on Candida albicans [2] was 13.9 mm; in the experiment on Escherichia coli [5] it was 11.4 mm; in the experiment on Aspergillus niger [8], 10.9 mm. Also, the “diameter of the inhibition zone (DIZ)” value in the experiment on Staphylococcus aureus [3], in the experiment with Bacillus subtilis [4] and in the experiment with Pseudomonas aeruginosa [6] was “inactive” in each case. Also, the MIC entry in the experiment with Bacillus subtilis [7], in the experiment on Staphylococcus aureus [10] and in the experiment with Pseudomonas aeruginosa [12] was “inactive” throughout.
`Fc1ccc(/C(Cn2cncn2)=N\Nc2nc(-c3ccc(Br)cc3)cs2)cc1`: the MIC in the experiment on Candida albicans [1] was 64 µg/mL (≈ 140 µM); against Aspergillus niger [9], 64 µg/mL (≈ 140 µM); in the experiment with Escherichia coli [11] (NCIM 2109, 24 h) it was 64 µg/mL (≈ 140 µM); with Pseudomonas aeruginosa [12] (NCIM 2036, 24 h), 32 µg/mL (≈ 70 µM). In addition, the zone of inhibition at 100 µg/disc came out at 14.8 mm in the experiment with Candida albicans [2], 18.2 mm with Pseudomonas aeruginosa [6] and 15.8 mm in the experiment with Aspergillus niger [8]. Besides, the “diameter of the inhibition zone (DIZ)” value in the experiment with Staphylococcus aureus [3], in the experiment with Bacillus subtilis [4] and with Escherichia coli [5] was “inactive” throughout. Besides, the MIC entry in the experiment on Bacillus subtilis [7] and in the experiment on Staphylococcus aureus [10] was “inactive” throughout.
